Data on 1 compound can be found in ChEMBL document CHEMBL3997828, “Investigation of orexin-2 selective receptor antagonists: Structural modifications resulting in dual orexin receptor antagonists” (Bioorg Med Chem Lett, 2017).

Data set [1] relates to Rattus norvegicus. The data set can be described thus: Sleep promoting activity in rat assessed as increase in NREM sleep at 0.5 to 3 mg/kg, po administered in mid active phase for 3 consecutive days by electroencephalogram/electromyogram analysis. The data set is classed as functional, organism-based. The method in brief:
(§1)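 Rats carried implanted radio-telemetry devices for EEG/EMG polysomnography. Oral doses were 0.5 (n=16), 1 (n=14) or 3 mg/kg (n=12) versus vehicle (20% vitamin E TPGS). Dosing was at ZT18:00 (6 h after lights off) on 3 consecutive days in a balanced cross-over. Active wake, NREM and REM time was scored in 30-min bins, and all treatment days were averaged over 24 h.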

Data set [2] deals with Rattus norvegicus. The data set can be described thus: Sleep promoting activity in po dosed rat assessed as attenuation of active wake administered in mid active phase for 3 consecutive days measured up to 2 hrs post dose by electroencephalogram/electromyogram analysis. It counts as functional, organism-based. The method in brief: as §1
The nature of data set [3]: Solubility of the compound in pH 1.8 SGF at 0.1 mg/ml after 15 mins by reverse-phase chromatography. Conditions: simulated gastric fluid (SGF). The data set is classed as physicochemical. The method in brief: (§2)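 Compound at […] was stirred at 80 rpm in SGF (0.01 N HCl, 0.9 wt.% NaCl, pH 1.8) or FASSIF (3 mM sodium taurocholate, 0.75 mM lecithin, 100 mM NaCl, NaOH/NaH₂PO₄, pH 6.5). It was then centrifuged at 14k rpm for 15 min.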

The target in data set [4] is T1, Orexin/Hypocretin receptor type 1 (Homo sapiens, UniProt O43613).
T1 sequence (O43613 whole entry): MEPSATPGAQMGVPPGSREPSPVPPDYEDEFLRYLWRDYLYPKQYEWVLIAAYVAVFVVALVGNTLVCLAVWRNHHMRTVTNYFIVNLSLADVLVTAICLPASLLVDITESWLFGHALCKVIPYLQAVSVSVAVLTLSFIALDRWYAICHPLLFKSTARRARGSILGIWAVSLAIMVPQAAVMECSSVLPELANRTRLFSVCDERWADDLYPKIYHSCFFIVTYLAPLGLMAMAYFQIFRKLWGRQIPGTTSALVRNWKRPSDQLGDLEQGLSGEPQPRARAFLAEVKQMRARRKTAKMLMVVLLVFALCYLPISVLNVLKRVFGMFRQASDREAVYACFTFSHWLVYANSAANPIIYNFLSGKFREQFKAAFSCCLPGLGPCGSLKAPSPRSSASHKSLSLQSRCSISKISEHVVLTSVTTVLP
The data set can be described thus: Antagonist activity at human OX1R expressed in CHOK1 cells assessed as reduction in orexin A-induced calcium flux preincubated followed by orexin A addition by FLIPR assays. It counts as functional, cell-based.

For data set [5], the system named is Mus musculus. The data set can be described thus: Sleep promoting activity in mouse assessed as increase in NREM sleep at 30 mg/kg, po administered in late active phase for 5 consecutive days by electroencephalogram/electromyogram analysis.
The subject of data set [6] is Mus musculus. The data set can be described thus: Sleep promoting activity in mouse assessed as attenuation of active wake at 30 mg/kg, po administered in late active phase for 5 consecutive days measured up to 1.5 hrs post dose by electroencephalogram/electromyogram analysis.
For data set [7], the species on record is Homo sapiens. The data set can be described thus: Selectivity ratio of Ki for human OX1R expressed in CHOK1 cell membranes to Ki for human OX2R expressed in CHOK1 cell membranes. It counts as cell-based. The method in brief:
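Radioligand competition binding used membranes from CHO-K1 cells overexpressing human OX1R or OX2R. […] The selectivity ratio is OX1R Ki divided by OX2R Ki.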

The test system of data set [8] is Rattus norvegicus. The data set can be described thus: Sleep promoting activity in rat assessed as increase in REM sleep at 0.5 to 3 mg/kg, po administered in mid active phase for 3 consecutive days by electroencephalogram/electromyogram analysis. The data set is classed as functional, organism-based. The method in brief:
as §1

For data set [9], the system named is Mus musculus. The data set can be described thus: Sleep promoting activity in mouse assessed as increase in REM sleep at 30 mg/kg, po administered in late active phase for 5 consecutive days by electroencephalogram/electromyogram analysis.
The nature of data set [10]: Solubility of the compound in pH 6.5 FASSIF at 0.1 mg/ml after 15 mins by reverse-phase chromatography. It counts as physicochemical. Conditions: fasted state simulated intestinal fluid (FaSSIF). The method in brief: as §2
For data set [11], the species on record is Homo sapiens. The data set can be described thus: Selectivity ratio of IC50 for human OX1R expressed in CHOK1 cells to IC50 for human OX2R expressed in CHOK1 cells by FLIPR assay. The data set is classed as cell-based.
Data set [12] relates to OX2R knockout mouse (Mus musculus). The data set can be described thus: Sleep promoting activity in OX2R knockout mouse assessed as attenuation of active wake at 30 mg/kg, po administered in late active phase for 5 consecutive days by electroencephalogram/electromyogram analysis.
Data set [13] addresses T2, Orexin receptor type 2 (Homo sapiens, UniProt O43614).
T2 sequence (O43614 whole entry): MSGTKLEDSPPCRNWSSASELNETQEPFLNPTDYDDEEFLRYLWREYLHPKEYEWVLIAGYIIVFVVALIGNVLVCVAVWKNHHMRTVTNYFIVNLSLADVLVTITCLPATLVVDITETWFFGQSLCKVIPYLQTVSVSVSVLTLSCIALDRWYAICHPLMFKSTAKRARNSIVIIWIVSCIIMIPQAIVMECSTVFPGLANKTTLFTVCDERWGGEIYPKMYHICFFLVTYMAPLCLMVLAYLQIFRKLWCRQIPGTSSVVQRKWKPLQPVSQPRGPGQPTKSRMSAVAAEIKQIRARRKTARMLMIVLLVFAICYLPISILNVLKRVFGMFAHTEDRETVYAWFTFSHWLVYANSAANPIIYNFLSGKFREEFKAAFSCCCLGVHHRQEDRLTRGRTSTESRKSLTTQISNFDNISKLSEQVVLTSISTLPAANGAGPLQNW
The data set can be described thus: Antagonist activity at human OX2R expressed in CHOK1 cells assessed as reduction in orexin A-induced calcium flux preincubated followed by orexin A addition by FLIPR assays. It counts as functional, cell-based. (Calcium assays in cells follow changes in intracellular calcium, usually with a dye or a luminescent sensor.)

The test system of data set [14] is OX2R knockout mouse (Mus musculus). The data set can be described thus: Sleep promoting activity in OX2R knockout mouse assessed as increase in NREM sleep at 30 mg/kg, po administered in late active phase for 5 consecutive days by electroencephalogram/electromyogram analysis.

Values after ≈ are worked out from the molar mass of the structure shown. Active and inactive are the calls of the source. No cut-off for these calls is given here.

As for `C[C@@H]1CC[C@@H](Oc2cc(C#N)ccn2)CN1C(=O)c1ccccc1-n1nccn1`, the result in [1], in [5], in data set [6], in data set [8] and in [9] was Active. Also, the Activity result in data set [2] was “Dose-dependent effect”. Also, the values for the solubility at 0.25 h in [3] and in data set [10] were 13.7 µg/mL (≈ 35.3 µM) and 13.5 µg/mL (≈ 34.8 µM), respectively. In addition, the figures for the IC50 in data set [4] and in [13] were 3200 to 3830 nM and 9 to 13 nM, respectively. In data set [7], the Ratio Ki worked out at 518. The Ratio IC50 in [11] was in the range of 295 to 356. For the same compound, the outcome in [12] and in data set [14] was inactive.
